Assay results as given in PMC7396739 (Drug Design, Development and Therapy, 2020).

Columns and labels:
[1] = rats; cited from earlier work
[2] = Determination of saturated solubility of ASDs in distilled water; type: physicochemical; conditions: 37±0.5°C, 48 h, drug:Soluplus 1:10 w/w, Figure 5A
Outline: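 Solid dispersions were made by co-precipitation from anhydrous ethanol, freeze-drying from 2% ethanol (−40°C 8 h, then −45°C 24 h), or microwave (700 W, 10 min) with liquid-nitrogen quench. Products were ground and sieved (60 mesh). Excess material was shaken in 5 mL water, then filtered (0.45 µm). Concentration was measured by HPLC (C18, acetonitrile-water 84:16, 203 nm).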

[3] = Crystallization inhibition of excipients; type: physicochemical; conditions: after 5 min
Outline: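 Supersaturated stock (27 mg test compound in 5 mL 95% ethanol) added rapidly to 900 mL water, here with no excipient (control), at 37°C and 50 r/min. 5 mL samples were taken at 5–240 min and replaced with drug-free medium. Samples were filtered (0.22 µm) and assayed by HPLC (C18, acetonitrile-water 84:16, 1 mL/min, 203 nm). Run in triplicate.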

C[C@@H]1CC[C@@]2(OC1)O[C@H]1C[C@H]3[C@@H]4CC=C5C[C@@H](O)CC[C@]5(C)[C@H]4CC[C@]3(C)[C@H]1[C@@H]2C [Dio, diosgenin]
absolute bioavailability [1]: about 7%
solubility [2]: lower than the detection limit
concentration of Dio in dissolution medium without excipient [3]: lower than the detection limit
